Activity calls are given as the source filed them. No cut-off for these calls is given here.
Assays:
[1] = biological target: Beta-3 adrenergic receptor (Homo sapiens) (UniProt P13945); test: Agonist activity at ADRB3 receptor (unknown origin); type: functional
Procedure, shortened: (§1)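 PRESTO-Tango β-arrestin2 recruitment; HTLA cells (HEK-T stably expressing β-arrestin2-TEV and tTA-dependent luciferase) transfected by calcium phosphate with receptor-Tango construct, replated next day at 20,000 cells/well; compounds in HBSS/20 mM HEPES/0.3% BSA pH 7.4, 18–24 h; Bright-Glo luminescence after 15 min RT, read as RLU; ≥2-fold over basal scored active.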

[2] = biological target: Alpha-2C adrenergic receptor (Homo sapiens) (UniProt P18825); test: Agonist activity at ADRA2C receptor (unknown origin); procedure, shortened: as §1
[3] = biological target: Melanin-concentrating hormone receptor 2 (Homo sapiens) (UniProt Q969V1); test: Agonist activity at MCHR2 receptor (unknown orgini); type: functional; procedure, shortened: as §1
[4] = biological target: 5-hydroxytryptamine receptor 1A (Homo sapiens) (UniProt P08908); test: Agonist activity at HTR1A receptor (unknown origin); type: functional; procedure, shortened: as §1
[5] = biological target: T1, Mas-related G-protein coupled receptor member X2 (Homo sapiens, UniProt Q96LB1); test: Agonist activity at N-terminal Flag-tagged human MRGPRX2 receptor expressed in tetracycline-induced FLP-IN/T-REX 293 cells assessed as increase in intracellular calcium release by FLIPR assay; type: functional, cell-based
T1 sequence (Q96LB1 whole entry): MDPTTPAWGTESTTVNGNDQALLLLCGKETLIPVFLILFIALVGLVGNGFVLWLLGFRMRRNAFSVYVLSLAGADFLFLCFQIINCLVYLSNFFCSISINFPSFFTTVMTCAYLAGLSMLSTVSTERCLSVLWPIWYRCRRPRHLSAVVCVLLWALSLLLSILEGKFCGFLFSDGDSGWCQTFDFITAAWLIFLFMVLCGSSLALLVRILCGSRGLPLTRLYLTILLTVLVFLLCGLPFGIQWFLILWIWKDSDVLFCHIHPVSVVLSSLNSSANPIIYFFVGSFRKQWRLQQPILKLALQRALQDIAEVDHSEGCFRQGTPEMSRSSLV

[6] = biological target: Lutropin-choriogonadotropic hormone receptor (Homo sapiens) (UniProt P22888); test: Agonist activity at LHCGR (unknown origin); type: functional; procedure, shortened: as §1
[7] = biological target: Glucose-dependent insulinotropic receptor (Homo sapiens) (UniProt Q8TDV5); test: Agonist activity at GPR119 receptor (unknown origin); type: functional; procedure, shortened: as §1
[8] = biological target: Beta-1 adrenergic receptor (Homo sapiens) (UniProt P08588); test: Agonist activity at ADRB1 receptor (unknown origin); type: functional; procedure, shortened: as §1
[9] = biological target: Proteinase-activated receptor 2 (Homo sapiens) (UniProt P55085); test: Agonist activity at F2R-L1 receptor (unknown origin); procedure, shortened: as §1
[10] = biological target: Alpha-1D adrenergic receptor (Homo sapiens) (UniProt P25100); test: Agonist activity at ADRA1D receptor (unknown origin); type: functional; procedure, shortened: as §1
[11] = biological target: 5-hydroxytryptamine receptor 2A (Homo sapiens) (UniProt P28223); test: Agonist activity at HTR2 receptor (unknown origin); type: functional; procedure, shortened: as §1
[12] = biological target: Alpha-1B adrenergic receptor (Homo sapiens) (UniProt P35368); test: Agonist activity at ADRA1B receptor (unknown origin); type: functional; procedure, shortened: as §1
[13] = biological target: T2, Mas-related G-protein coupled receptor member X2 (Homo sapiens) (UniProt Q96LB1); test: Agonist activity at MRGPRX2 receptor in human LAD2 cells assessed as increase in degranulation incubated for 30 mins by beta-hexosaminidase assay; type: functional, cell-based; details: filed as agonist
T2 sequence (whole entry): T1 sequence (Q96LB1 whole entry)
Procedure, shortened: (§2)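 β-Hexosaminidase release: LAD2 cells in fresh medium 18 h, washed in Tyrode's buffer pH 7.4, 10,000 cells/well; drug (single concentration or 8-point curve) added in triplicate, 30 min 37°C; supernatant and Triton X-100 lysate each reacted with NAG in citrate pH 4.5 for 90 min 37°C, stopped with carbonate pH 10, A405; % release = released/total ×100, minus vehicle.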

[14] = biological target: Pituitary adenylate cyclase-activating polypeptide type I receptor (Homo sapiens) (UniProt P41586); test: Agonist activity at ADCYAP1 receptor (unknown origin); procedure, shortened: as §1
[15] = biological target: Gastrin-releasing peptide receptor (Homo sapiens) (UniProt P30550); test: Agonist activity at GRPR (unknown origin); type: functional; procedure, shortened: as §1
[16] = biological target: D(4) dopamine receptor (Homo sapiens) (UniProt P21917); test: Agonist activity at DRD4 receptor (unknown origin); type: functional; procedure, shortened: as §1
[17] = biological target: Muscarinic acetylcholine receptor M2 (Homo sapiens) (UniProt P08172); test: Agonist activity at CHRM2 receptor (unknown origin); type: functional; procedure, shortened: as §1
[18] = biological target: Glucagon-like peptide 1 receptor (Homo sapiens) (UniProt P43220); test: Agonist activity at GLP1R (unknown origin); type: functional; procedure, shortened: as §1
[19] = biological target: Prosaposin receptor GPR37 (Homo sapiens) (UniProt O15354); test: Agonist activity at GPR37 receptor (unknown origin); type: functional; procedure, shortened: as §1
[20] = biological target: T1, Mas-related G-protein coupled receptor member X2; test: Agonist activity at MRGPRX2 (unknown origin) expressed in HTLA cells assessed as induction of beta-arrestin 2 recruitment incubated for 18 to 24 hrs by PRESTO-Tango assay; type: functional, cell-based
[21] = biological target: Type-1 angiotensin II receptor (Homo sapiens) (UniProt P30556); test: Agonist activity at AGTR1 receptor (unknown origin); type: functional; procedure, shortened: as §1
[22] = biological target: G-protein coupled receptor 15 (Homo sapiens) (UniProt P49685); test: Agonist activity at GPR15 receptor (unknown origin); type: functional; procedure, shortened: as §1
[23] = biological target: Cannabinoid receptor 2 (Homo sapiens) (UniProt P34972); test: Agonist activity at CNR2 receptor (unknown origin); type: functional; procedure, shortened: as §1
[24] = biological target: Alpha-1A adrenergic receptor (Homo sapiens) (UniProt P35348); test: Agonist activity at ADRA1A receptor (unknown origin); type: functional; procedure, shortened: as §1
[25] = biological target: T2, Mas-related G-protein coupled receptor member X2 (Homo sapiens); test: Agonist activity at N-terminal Flag-tagged human MRGPRX2 receptor expressed in tetracycline-induced FLP-IN/T-REX 293 cells assessed as increase in intracellular calcium release <100 uM by FLIPR assay; type: functional, cell-based; details: filed as agonist
Procedure, shortened: (§3)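 FLIPR calcium: FLP-IN/T-REX HEK-293-T stable line with N-terminal FLAG codon-optimized receptor, induced 24 h with 1 μg/mL tetracycline in 1% dialyzed FBS (uninduced cells as control); FLIPR calcium dye plus 2.5 mM probenecid 1 h 37°C; 10 s baseline, then drug in HBSS/20 mM HEPES/probenecid pH 7.4, 16-point curve 10 μM to 0.003 nM; fluorescence 120 s; fold over basal, n=3 triplicate.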

[26] = biological target: T2, Mas-related G-protein coupled receptor member X2 (Homo sapiens); test: Agonist activity at MRGPRX2 (unknown origin) expressed in HTLA cells assessed as induction of beta-arrestin 2 recruitment <100 uM incubated for 18 to 24 hrs by PRESTO-Tango assay; type: functional, cell-based; details: filed as agonist, time 18-24 hrs
Procedure, shortened: (§4)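 β-arrestin2 recruitment by PRESTO-Tango: HTLA cells transiently transfected (calcium phosphate) with codon-optimized MRGPRX2-Tango (WT or point mutant) or MRGPRB2-Tango, plated next day 20,000 cells/well on poly-L-lysine; drug in HBSS/20 mM HEPES/0.3% BSA pH 7.4 for 18–24 h; Bright-Glo luminescence (RLU); curves n=3 in triplicate, mutants n=4 in triplicate.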

[27] = biological target: T2, Mas-related G-protein coupled receptor member X2 (Homo sapiens); test: Agonist activity at N-terminal Flag-tagged human MRGPRX2 receptor expressed in tetracycline-induced HEK-T cells assessed as increase in intracellular calcium release by FLIPR assay; type: functional, cell-based; details: HEK-T cell, filed as agonist; procedure, shortened: as §3
[28] = system: HTLA; test: Agonist activity at MRGPRX2 D184E mutant (unknown origin) expressed in HTLA cells assessed as induction of beta-arrestin 2 recruitment incubated for 18 to 24 hrs by PRESTO-Tango assay; type: cell-based; details: Homo sapiens, time 18-24 hrs; procedure, shortened: as §4
[29] = biological target: T2, Mas-related G-protein coupled receptor member X2 (Homo sapiens); test: Agonist activity at N-terminal Flag-tagged human MRGPRX2 receptor expressed in HEK-T cells assessed as increase in intracellular calcium release by FLIPR assay; type: functional, cell-based; details: HEK-T cell; procedure, shortened: as §3
[30] = system: HTLA; test: Agonist activity at MRGPRX2 E164D mutant (unknown origin) expressed in HTLA cells assessed as induction of beta-arrestin 2 recruitment incubated for 18 to 24 hrs by PRESTO-Tango assay; type: cell-based; details: Homo sapiens, filed as agonist, time 18-24 hrs; procedure, shortened: as §4
[31] = biological target: T2, Mas-related G-protein coupled receptor member X2 (Homo sapiens); test: Agonist activity at MRGPRX2 receptor in human LAD2 cells assessed as increase in degranulation incubated for 30 mins in presence of naloxone by beta-hexosaminidase assay; type: functional, cell-based; procedure, shortened: as §2
[32] = biological target: T2, Mas-related G-protein coupled receptor member X2 (Homo sapiens); test: Agonist activity at MRGPRX2 receptor in human LAD2 cells assessed as increase in intracellular calcium release by FLIPR assay; type: functional, cell-based; details: filed as agonist
Procedure, shortened: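 LAD2 human mast cells seeded 50,000/well in Tyrode's buffer with calcium dye, 1 h before drug; 10 s baseline, drug added, fluorescence followed 120 s; expressed as fold calcium release over baseline; n=3 in triplicate.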

[33] = biological target: T2, Mas-related G-protein coupled receptor member X2 (Homo sapiens); test: Agonist activity at MRGPRX2 receptor in human LAD2 cells transfected with MRGPRX2 siRNA assessed as increase in degranulation incubated for 30 mins by beta-hexosaminidase assay; type: functional, cell-based
Procedure, shortened: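 LAD2 cells (1.2 million/well) transfected with 25 nM MRGPRX2 siRNA pool or non-targeting pool, 72 h; 200,000 cells taken for β-hexosaminidase assay with EC80 concentration of agonist, 30 min 37°C; knockdown checked by qRT-PCR on 1 million cells; fold change % degranulation versus DMSO; two-way ANOVA with Sidak test.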

Chain of Melanin-concentrating hormone receptor 2 (Homo sapiens) (Q969V1 whole entry): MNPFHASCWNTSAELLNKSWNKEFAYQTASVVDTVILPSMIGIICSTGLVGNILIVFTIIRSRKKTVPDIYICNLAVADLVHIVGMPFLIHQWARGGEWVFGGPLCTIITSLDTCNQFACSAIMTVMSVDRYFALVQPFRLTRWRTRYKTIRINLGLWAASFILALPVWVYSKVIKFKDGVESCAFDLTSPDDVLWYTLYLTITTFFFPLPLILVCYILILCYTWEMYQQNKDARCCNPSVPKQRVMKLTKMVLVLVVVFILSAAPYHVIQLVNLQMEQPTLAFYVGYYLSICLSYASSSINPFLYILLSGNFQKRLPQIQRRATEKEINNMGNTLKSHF
Chain of Prosaposin receptor GPR37 (Homo sapiens) (O15354 whole entry): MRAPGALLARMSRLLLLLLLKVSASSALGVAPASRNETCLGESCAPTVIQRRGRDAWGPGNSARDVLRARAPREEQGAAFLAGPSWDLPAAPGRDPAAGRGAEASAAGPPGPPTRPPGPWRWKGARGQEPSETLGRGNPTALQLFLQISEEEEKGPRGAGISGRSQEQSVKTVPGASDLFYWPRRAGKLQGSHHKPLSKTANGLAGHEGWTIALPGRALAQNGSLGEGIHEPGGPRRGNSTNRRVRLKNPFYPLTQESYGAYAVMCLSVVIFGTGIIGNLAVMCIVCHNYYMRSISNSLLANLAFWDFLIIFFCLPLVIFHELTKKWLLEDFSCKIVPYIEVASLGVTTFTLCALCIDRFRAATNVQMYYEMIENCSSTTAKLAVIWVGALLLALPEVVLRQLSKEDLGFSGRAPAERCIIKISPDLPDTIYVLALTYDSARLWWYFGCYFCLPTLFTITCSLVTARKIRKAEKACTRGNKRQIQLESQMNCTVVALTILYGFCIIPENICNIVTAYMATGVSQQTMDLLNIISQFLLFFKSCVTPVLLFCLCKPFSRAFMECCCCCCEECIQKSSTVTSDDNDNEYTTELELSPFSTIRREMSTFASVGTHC
Chain of Gastrin-releasing peptide receptor (Homo sapiens) (P30550 whole entry, looked up): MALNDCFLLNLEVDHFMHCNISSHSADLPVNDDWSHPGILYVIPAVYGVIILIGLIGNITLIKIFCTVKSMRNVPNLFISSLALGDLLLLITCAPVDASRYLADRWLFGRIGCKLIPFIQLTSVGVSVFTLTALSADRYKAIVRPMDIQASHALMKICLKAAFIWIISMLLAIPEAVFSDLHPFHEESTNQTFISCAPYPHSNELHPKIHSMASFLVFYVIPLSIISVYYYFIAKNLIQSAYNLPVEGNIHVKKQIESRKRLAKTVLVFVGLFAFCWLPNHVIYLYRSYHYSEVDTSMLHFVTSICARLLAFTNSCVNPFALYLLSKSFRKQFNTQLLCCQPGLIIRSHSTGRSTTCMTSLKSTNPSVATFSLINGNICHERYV
Chain of Lutropin-choriogonadotropic hormone receptor (Homo sapiens) (P22888 whole entry): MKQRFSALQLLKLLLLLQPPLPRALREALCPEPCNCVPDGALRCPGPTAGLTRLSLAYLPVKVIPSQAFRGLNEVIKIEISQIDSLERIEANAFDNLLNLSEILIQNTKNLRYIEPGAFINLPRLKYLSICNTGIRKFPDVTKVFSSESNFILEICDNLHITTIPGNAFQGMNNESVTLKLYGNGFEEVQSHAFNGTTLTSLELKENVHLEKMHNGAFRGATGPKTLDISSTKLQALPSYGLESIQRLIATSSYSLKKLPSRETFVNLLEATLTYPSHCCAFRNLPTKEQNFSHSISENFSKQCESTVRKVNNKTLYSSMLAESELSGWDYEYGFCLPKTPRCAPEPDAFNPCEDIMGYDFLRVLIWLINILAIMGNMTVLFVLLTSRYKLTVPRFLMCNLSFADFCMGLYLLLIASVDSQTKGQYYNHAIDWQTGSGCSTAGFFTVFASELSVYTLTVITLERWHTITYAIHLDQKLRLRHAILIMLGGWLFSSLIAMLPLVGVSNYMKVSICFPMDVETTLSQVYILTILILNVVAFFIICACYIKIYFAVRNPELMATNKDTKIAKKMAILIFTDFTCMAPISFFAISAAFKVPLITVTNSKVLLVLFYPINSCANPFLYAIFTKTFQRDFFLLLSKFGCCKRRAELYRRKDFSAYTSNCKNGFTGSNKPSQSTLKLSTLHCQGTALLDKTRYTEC
Chain of 5-hydroxytryptamine receptor 2A (Homo sapiens) (P28223 whole entry): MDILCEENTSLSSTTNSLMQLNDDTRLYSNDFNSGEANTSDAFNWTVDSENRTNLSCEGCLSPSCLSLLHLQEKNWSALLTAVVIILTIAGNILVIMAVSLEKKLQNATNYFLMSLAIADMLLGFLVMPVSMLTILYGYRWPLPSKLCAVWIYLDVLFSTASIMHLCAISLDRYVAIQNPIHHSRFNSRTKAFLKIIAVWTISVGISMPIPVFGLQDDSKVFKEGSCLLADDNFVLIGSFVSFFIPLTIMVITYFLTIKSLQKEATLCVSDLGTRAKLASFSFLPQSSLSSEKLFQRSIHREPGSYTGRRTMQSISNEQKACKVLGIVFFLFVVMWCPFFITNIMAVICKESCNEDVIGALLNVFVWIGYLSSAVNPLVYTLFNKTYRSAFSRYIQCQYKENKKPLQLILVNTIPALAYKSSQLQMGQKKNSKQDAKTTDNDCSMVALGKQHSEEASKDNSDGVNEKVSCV
Chain of Glucose-dependent insulinotropic receptor (Homo sapiens) (Q8TDV5 whole entry): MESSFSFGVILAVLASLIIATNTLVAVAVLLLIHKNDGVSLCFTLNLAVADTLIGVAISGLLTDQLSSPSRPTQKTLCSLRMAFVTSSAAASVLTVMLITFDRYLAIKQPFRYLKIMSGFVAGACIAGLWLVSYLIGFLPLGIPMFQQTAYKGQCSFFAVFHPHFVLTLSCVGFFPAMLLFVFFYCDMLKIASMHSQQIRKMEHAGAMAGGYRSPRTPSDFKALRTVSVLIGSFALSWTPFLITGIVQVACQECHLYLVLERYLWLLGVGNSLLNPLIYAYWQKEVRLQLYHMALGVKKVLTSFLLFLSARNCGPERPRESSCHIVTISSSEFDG
Chain of G-protein coupled receptor 15 (Homo sapiens) (P49685 whole entry): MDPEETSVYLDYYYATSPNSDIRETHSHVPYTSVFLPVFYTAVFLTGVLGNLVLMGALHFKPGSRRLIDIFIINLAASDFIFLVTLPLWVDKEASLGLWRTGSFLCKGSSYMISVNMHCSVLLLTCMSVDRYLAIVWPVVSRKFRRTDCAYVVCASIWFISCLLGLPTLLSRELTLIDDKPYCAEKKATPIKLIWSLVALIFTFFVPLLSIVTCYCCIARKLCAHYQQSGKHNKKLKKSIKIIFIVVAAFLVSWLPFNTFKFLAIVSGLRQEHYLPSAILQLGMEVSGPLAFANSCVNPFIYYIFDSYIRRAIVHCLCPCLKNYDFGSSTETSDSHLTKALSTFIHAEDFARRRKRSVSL
Chain of Beta-1 adrenergic receptor (Homo sapiens) (P08588 whole entry, looked up): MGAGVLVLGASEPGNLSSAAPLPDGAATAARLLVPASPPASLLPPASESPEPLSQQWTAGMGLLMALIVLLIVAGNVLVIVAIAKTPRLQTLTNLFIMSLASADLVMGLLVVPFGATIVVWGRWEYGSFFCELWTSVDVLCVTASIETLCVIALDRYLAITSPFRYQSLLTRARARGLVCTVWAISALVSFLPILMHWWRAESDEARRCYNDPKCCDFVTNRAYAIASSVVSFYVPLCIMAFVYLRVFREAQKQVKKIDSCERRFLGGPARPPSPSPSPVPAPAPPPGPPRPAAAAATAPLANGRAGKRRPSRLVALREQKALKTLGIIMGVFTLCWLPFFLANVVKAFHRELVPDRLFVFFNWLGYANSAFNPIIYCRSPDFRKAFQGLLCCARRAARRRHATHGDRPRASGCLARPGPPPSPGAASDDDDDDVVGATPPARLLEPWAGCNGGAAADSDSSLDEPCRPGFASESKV
Chain of Muscarinic acetylcholine receptor M2 (Homo sapiens) (P08172 whole entry): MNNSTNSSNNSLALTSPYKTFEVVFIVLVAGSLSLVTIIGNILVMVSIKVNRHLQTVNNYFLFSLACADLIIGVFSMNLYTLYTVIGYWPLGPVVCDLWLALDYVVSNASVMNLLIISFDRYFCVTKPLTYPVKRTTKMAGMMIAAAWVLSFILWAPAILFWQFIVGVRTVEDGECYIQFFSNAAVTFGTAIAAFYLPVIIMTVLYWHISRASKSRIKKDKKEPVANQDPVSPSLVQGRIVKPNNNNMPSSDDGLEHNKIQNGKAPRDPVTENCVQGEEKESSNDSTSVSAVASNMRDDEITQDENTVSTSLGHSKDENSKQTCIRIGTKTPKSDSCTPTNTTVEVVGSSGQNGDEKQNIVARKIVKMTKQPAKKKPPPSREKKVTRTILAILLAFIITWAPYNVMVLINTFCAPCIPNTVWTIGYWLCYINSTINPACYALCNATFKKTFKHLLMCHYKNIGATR
Chain of Pituitary adenylate cyclase-activating polypeptide type I receptor (Homo sapiens) (P41586 21-468 limits assumed): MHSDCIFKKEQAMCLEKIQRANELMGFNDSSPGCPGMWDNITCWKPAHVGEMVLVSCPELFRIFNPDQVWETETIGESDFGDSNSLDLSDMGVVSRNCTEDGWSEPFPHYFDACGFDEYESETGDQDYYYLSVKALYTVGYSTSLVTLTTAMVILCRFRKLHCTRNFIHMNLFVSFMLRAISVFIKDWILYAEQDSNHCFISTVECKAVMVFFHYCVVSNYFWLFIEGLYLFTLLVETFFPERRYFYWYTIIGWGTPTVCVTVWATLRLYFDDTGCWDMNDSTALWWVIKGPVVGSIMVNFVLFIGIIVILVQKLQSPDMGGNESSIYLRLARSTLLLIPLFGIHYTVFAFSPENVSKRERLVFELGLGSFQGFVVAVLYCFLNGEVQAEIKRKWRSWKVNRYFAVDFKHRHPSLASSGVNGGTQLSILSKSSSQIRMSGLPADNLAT
Chain of Cannabinoid receptor 2 (Homo sapiens) (P34972 whole entry): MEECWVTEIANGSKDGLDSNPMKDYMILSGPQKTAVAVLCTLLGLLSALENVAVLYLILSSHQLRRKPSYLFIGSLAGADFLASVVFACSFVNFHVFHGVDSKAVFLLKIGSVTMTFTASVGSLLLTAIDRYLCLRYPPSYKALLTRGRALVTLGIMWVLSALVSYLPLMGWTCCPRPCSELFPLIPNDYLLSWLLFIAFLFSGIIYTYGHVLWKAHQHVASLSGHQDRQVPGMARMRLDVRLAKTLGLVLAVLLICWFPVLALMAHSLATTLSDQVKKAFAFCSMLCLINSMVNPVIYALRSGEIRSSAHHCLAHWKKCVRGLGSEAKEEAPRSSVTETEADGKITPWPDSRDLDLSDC

Structure (SMILES) | Activity [1] | Activity [2] | Activity [3] | Activity [4] | EC50 ([5]; read-out: EC50) | Activity [6] | Activity [7] | Activity [8] | Activity [9] | Activity [10] | Activity [11] | Activity [12] | Activity [13] | Activity [14] | Activity [15] | Activity [16] | Activity [17] | Activity [18] | Activity [19] | EC50 ([20]; read-out: EC50) | also measured
CN(C)[C@@H]1CCN(c2cc(-c3ccccc3)nc3ccnn23)C1 [(R)-ZINC-3573] | inactive | inactive | inactive | inactive | 1 µM | inactive | inactive | inactive | inactive | inactive | inactive | inactive | Active | inactive | inactive | inactive | inactive | inactive | inactive | 0.74 µM | Activity [21]: inactive; Activity [22]: inactive; Activity [23]: inactive; Activity [24]: inactive
CN(C)[C@H]1CCN(c2cc(-c3ccccc3)nc3ccnn23)C1 [(S)-ZINC-3573] | inactive | inactive | inactive | inactive |  | inactive | inactive | inactive | inactive | inactive | inactive | inactive |  | inactive | inactive | inactive | inactive | inactive | inactive | > 100 µM | Activity [25]: Active; Activity [26]: Active; Activity [21]: inactive; Activity [22]: inactive; Activity [23]: inactive; Activity [24]: inactive
CN1CC[C@@]23CCCC[C@@H]2[C@@H]1Cc1ccc(O)cc13 [DEXTRORPHAN] |  |  |  |  | 6 µM |  |  |  |  |  |  |  |  |  |  |  |  |  |  | 4.3 µM | Activity [27]: Active; EC50 ([5]; read-out: pEC50 (converted)): 3.89 µM; Activity [28]: inactive; EC50 ([20]; read-out: pEC50 (converted)): 4.17 µM; Activity [29]: inactive; Activity [30]: Active
CN1CC[C@]23c4c5ccc(O)c4O[C@H]2[C@@H](O)C=C[C@H]3[C@H]1C5 [MORPHINE] |  |  |  |  | 7 µM |  |  |  |  |  |  |  | Active |  |  |  |  |  |  | 6.4 µM | Activity [31]: inactive; Activity [28]: inactive; Activity [32]: Active; EC50 ([20]; read-out: pEC50 (converted)): 6.17 µM; Activity [33]: inactive; Activity [30]: Active
